S100A4 MyoIIA = S100A4-myosin IIA interaction inhibition; P26447; S100A4/TAMRA-MyoIIA peptide fluorescence polarization; inhibition, % at 10.7 µM; 360,000 compounds, 0.14% hits;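 active = mean inhibition of at least 70% across replicates, with every replicate also reaching that level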
Target sequence (P26447 whole entry, looked up): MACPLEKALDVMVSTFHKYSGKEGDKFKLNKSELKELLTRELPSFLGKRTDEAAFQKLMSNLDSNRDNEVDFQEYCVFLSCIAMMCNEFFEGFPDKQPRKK
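Assay system: human S100A4 monomer with TAMRA-labelled myosin IIA peptide / Buffer or medium: Calcium-containing HEPES buffer, pH 7.2 / Reagent: TAMRA-labelled myosin IIA heavy-chain peptide probe, 5 nM / Compound: one dose per compound / Timing: polarization read 5 min after assay mix addition, stable 5–60 min / Benchmarks: neutral control DMSO, positive control TFP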
RAD52 inh = blocks human RAD52 DNA annealing; 360,000 compounds, 0.46% hits; P43351; inhibition, % at 18.7 µM; recombinant RAD52 DNA annealing, FRET fluorescence; AID 651710;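 active = every replicate showing at least 50% inhibition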
ERAP1 inh = inhibitors of human ERAP1 aminopeptidase; Q9NZ08; recombinant ERAP1, Leu-AMC fluorescence, 60 min; inhibition, % at 10.7 µM; 340,000 compounds, 0.15% hits; AID 652197;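 active = mean replicate inhibition of at least 30%, or all replicates individually reaching that 30% level; inactive = mean below 30% and not every replicate reaching it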;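 also: 0% = neutral control wells and 100% = L-leucinethiol positive control wells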
MLL AF4-AF9 inh = blocks AF4 peptide binding to human AF9 | P42568 | AlphaScreen, biotin-AF4 peptide binding to FLAG-AF9 | inhibition, % at 10 µM | 350,000 compounds, 0.47% hits | AID 651704;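 active = every replicate reaching a set inhibition limit, whatever the replicate mean, cut at about 25% in these data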;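 also: 0% = plate neutral control median and 100% = total signal loss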
Target sequence (P42568 whole entry, looked up): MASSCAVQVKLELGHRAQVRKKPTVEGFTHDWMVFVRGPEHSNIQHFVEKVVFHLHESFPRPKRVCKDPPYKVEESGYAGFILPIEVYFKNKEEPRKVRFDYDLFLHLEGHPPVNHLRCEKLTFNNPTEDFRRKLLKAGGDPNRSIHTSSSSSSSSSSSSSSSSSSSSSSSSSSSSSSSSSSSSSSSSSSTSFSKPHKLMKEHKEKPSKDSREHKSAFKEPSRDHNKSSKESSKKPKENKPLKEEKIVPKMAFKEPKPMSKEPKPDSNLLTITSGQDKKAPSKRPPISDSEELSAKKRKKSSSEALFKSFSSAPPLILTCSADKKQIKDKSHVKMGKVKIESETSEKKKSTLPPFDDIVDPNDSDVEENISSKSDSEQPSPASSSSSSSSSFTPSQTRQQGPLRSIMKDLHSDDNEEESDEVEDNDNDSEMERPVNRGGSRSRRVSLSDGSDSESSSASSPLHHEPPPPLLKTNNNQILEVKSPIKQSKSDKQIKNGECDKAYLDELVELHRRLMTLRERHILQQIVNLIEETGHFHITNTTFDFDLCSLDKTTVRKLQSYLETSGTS
INS-1E GSIS act = primary screen for activators of insulin secretion dependent on glucose, INS-1E cells, GLuc reporter luminescence; 370,000 compounds, 0.61% hits; activation, % at 16.6 µM; AID 743287; INS-1E GLuc reporter insulin secretion, 2-3 h;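 active = lowest replicate activation of at least 40%, so every replicate reaches that level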;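 also: 0% = median of neutral control wells and 100% = median of IBMX positive control wells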
* marks the source's active call; other numbers are inactive results; nt = no result given. A selection: hits, their analogues and other compounds. The true share with any hit is near 1.5%.

SMILES	S100A4 MyoIIA	RAD52 inh	ERAP1 inh	MLL AF4-AF9 inh	INS-1E GSIS act
COc1ccc(S(=O)(=O)N2CCc3ccccc3C2)cc1C(=O)O	-12.5	-13.2	-0.4	0.6	16.3
c1ccc2c(c1)ccc1ccccc12	-1.1	-6.0	0.7	-1.6	nt
C[C@@H]1CCCCO[C@@H](CN(C)Cc2ccc(Cl)c(Cl)c2)[C@H](C)CN([C@H](C)CO)C(=O)c2cc(N(C)C)ccc2O1	11.0	-43.8	0.5	60.7*	-23.2
COc1ccc(CN(C)C[C@H]2Oc3c(NC(=O)NC(C)C)cccc3C(=O)N([C@H](C)CO)C[C@H]2C)cc1	107.1*	1.8	-2.2	-4.8	10.1
COc1ccccc1CNc1nc(NCc2ccccc2OC)c2sccc2n1	5.6	-9.8	-2.6	2.5	-26.7
CN(C)CC#Cc1ccc([C@H]2[C@@H](CO)N3CCCCN(CC4CC4)C[C@H]23)cc1	-2.1	66.8*	2.8	26.1*	23.3
C/C(=N/NC(=O)c1ccc(Br)s1)c1ccncc1	-4.0	-2.4	1.7	-8.1	49.9*
COc1ccc(CN(C)C[C@@H]2OCCCC[C@@H](C)Oc3ccc(NS(=O)(=O)c4c(C)noc4C)cc3C(=O)N([C@@H](C)CO)C[C@@H]2C)cc1	5.1	28.9	-37.0	5.0	-8.7
COc1ccc(S(=O)(=O)N(C)C[C@@H]2Oc3ncc(-c4ccncc4)cc3C(=O)N([C@@H](C)CO)C[C@@H]2C)cc1	6.6	-1.4	4.2	-2.7	15.8
CN(C)c1ccc(Nc2nc(N)c([N+](=O)[O-])c(N3CCOCC3)n2)cc1	-33.4	18.7	2.8	30.2*	-32.1
Cc1noc(C)c1S(=O)(=O)Nc1ccc2c(c1)C(=O)N([C@H](C)CO)C[C@H](C)[C@@H](CN(C)S(=O)(=O)c1ccc(F)cc1)OCCCC[C@@H](C)O2	-21.3	76.4*	3.9	-2.7	-7.2
O=C(C[C@@H]1CC[C@H]2[C@@H](COC[C@@H](O)CN2CC2CCCCC2)O1)NCc1ccc(F)cc1	115.8*	5.4	-0.1	1.1	0.9
Cc1ccc(S(=O)(=O)N(C)C[C@H]2OCCCC[C@@H](C)Oc3ccc(NC(=O)Nc4cccc5ccccc45)cc3C(=O)N([C@H](C)CO)C[C@@H]2C)cc1	63.3	6.8	-1.0	-2.9	-32.6
CC(=O)NCCc1nc2ccccc2n1CCOc1ccccc1	2.0	-4.9	nt	-0.9	21.3
Cc1cc(C)c(C(=O)COC(=O)CNC(=O)c2ccccc2C)c(C)c1	111.2*	-9.4	-0.4	-0.9	-14.4
O=C(O)c1ccccc1C(=O)Nc1cc(-c2ccccc2)[nH]n1	8.2	-9.4	4.3	0.4	8.7
Cc1c(CCOC(=O)CC23CC4CC(CC(C)(C4)C2)C3)sc[n+]1CC(=O)c1ccccc1	-9.1	62.4*	4.7	27.1*	70.1
C=CCN1CCc2c(cc(O)c(O)c2Cl)C(c2ccccc2)C1 (stereo not given)	2.1	-5.2	-0.5	51.8*	-6.2
CCN(CC)c1ccc(NC(=O)CN(C)Cc2cccs2)cc1	10.2	-2.6	1.4	27.4*	5.5
CSc1ccc(/C=N/N2CCN(C)CC2)cc1	2.0	-4.3	5.8	8.0	6.7
Cc1cc(C)n(-c2nc(NCCN(C)C)c3c4c(sc3n2)COC(C)(C)C4)n1	2.1	28.5	4.7	1.9	-7.5
COc1ccccc1-c1cnc2c(c1)C(=O)N([C@H](C)CO)C[C@@H](C)[C@@H](CN(C)C(C)=O)O2	-6.3	21.5	-2.1	-2.5	42.5*
COc1ccccc1-c1ccc(C2[C@@H]3CN(Cc4cccc(F)c4)C[C@H]2N3)cc1 (stereo not given in full)	nt	nt	nt	nt	-11.4
Cc1cc(NC(=O)c2cc(-c3cccc(Cl)c3)on2)no1	nt	nt	nt	nt	124.8*
COC(=O)[C@H]1[C@H](CO)[C@H]2Cn3c(ccc(-c4ccncc4)c3=O)[C@H]2N1Cc1cccc(F)c1	-3.0	-17.9	0.4	0.3	18.5
SMILES	S100A4 MyoIIA	RAD52 inh	ERAP1 inh	MLL AF4-AF9 inh	INS-1E GSIS act
Cc1ccc(/C=C2/NC(=O)N(Cc3ccc(Br)cc3)C2=O)o1	nt	nt	nt	nt	56.8*
CCOC(=O)CN(Cc1sccc1C)C(=O)Nc1ccc(OC)cc1OC	nt	nt	nt	nt	41.8*
COc1ccc(CN2C[C@H](O)COC[C@@H]3O[C@@H](CC(=O)N(C)C)CC[C@H]32)cc1	93.7*	6.6	-0.9	-3.1	-5.9
COC1=C(Nc2ccc(O)cc2)C(=O)c2ccccc2C1=O	3.9	-4.1	2.9	50.0*	8.5
CCS(=O)(=O)N1CC2(CN[C@H](CO)c3c2c2ccc(OC)cc2n3C)C1	nt	nt	nt	nt	8.1
CCC(=O)Nc1cccc(-c2nc3ccc(C)cc3o2)c1	1.8	0.8	-0.8	-1.0	18.8
C/C=C/c1ccccc1[C@@H]1[C@H](C#N)N(C(=O)c2cccnc2)[C@H]1CO	nt	nt	nt	nt	3.1
CCn1c(SCC(=O)OC)nc2sc3c(c2c1=O)CC(C)(C)OC3	0.7	-2.5	-2.0	-2.3	74.3*
COc1ccc(S(=O)(=O)N(C)C[C@@H]2OCCCC[C@@H](C)Oc3ccc(NS(=O)(=O)c4ccc(F)cc4)cc3C(=O)N([C@H](C)CO)C[C@H]2C)cc1	-36.4	6.0	-0.3	-0.5	-12.2
CCOc1ccc(-c2nnn(CC(=O)Nc3ccccc3OC)n2)cc1OCC	nt	nt	nt	nt	68.0*
OCCN1CCSC1=S	6.7	-5.6	5.3	-0.5	45.2*
Cc1ccc(OCc2nc(-c3ccc(-n4cccc4)cc3)no2)cc1C	-0.5	-10.2	5.3	37.5*	5.4
C[C@@H]1CN([C@@H](C)CO)C(=O)c2ccccc2-c2ccccc2CO[C@@H]1CN(C)Cc1ccc2c(c1)OCCN2C	-4.6	-5.4	-3.3	36.8*	-4.3
C[C@H](CO)N1C[C@H](C)[C@@H](CN(C)S(=O)(=O)c2ccccc2F)Oc2ncc(C#Cc3ccccc3)cc2C1=O	2.4	1.7	9.2	-1.0	-9.4
COc1ccc(S(=O)(=O)N2CCc3ccccc3C2)cc1OC	-3.6	-1.1	-2.4	-5.7	62.8*
COc1cccc(NC(=O)N(C)C[C@@H]2OCc3ccccc3-c3c(n(C)c4ccccc34)C(=O)N([C@@H](C)CO)C[C@H]2C)c1	-8.5	-6.6	0.3	3.4	-23.2
CCOc1cc(/C=C\[N+](=O)[O-])ccc1OCC(=O)N1CCOCC1	-3.4	-10.4	1.8	-8.9	-13.8
NS(=O)(=O)c1ccc(CCNc2nn3c(-c4cccc(OC(F)(F)F)c4)cnc3s2)cc1	58.9	10.7	2.4	-2.9	143.4*
CO[C@@H]1CN(C)C(=O)c2ccc(NC(=O)c3cccc(F)c3)cc2OC[C@@H](C)N(C)C[C@H]1C	-17.0	2.5	-0.4	-4.0	-8.3
C[C@H](CO)N1C[C@H](C)[C@H](CN(C)Cc2ccc(C(F)(F)F)cc2)OCCCC[C@H](C)Oc2ccc(N(C)C)cc2C1=O	9.9	9.1	-0.9	31.8*	-4.9
